Key:
Plasmodium falciparum [1] = assay: Antiplasmodial activity against CQ-susceptible Plasmodium falciparum 3D7 infected in A+ human blood assessed as reduction in parasite growth measured after 72 hrs by HRP2 ELISA; assay type: functional, organism-based; settings: 3D7, Blood
Method in brief: (§1)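 IC50s against P. falciparum chloroquine-susceptible 3D7 and chloroquine-resistant W2 strains, each tested separately. Values are the mean and standard deviation of 6 to 9 independent experiments.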

Plasmodium falciparum [2] = assay: Antiplasmodial activity against CQ-resistance Plasmodium falciparum W2 infected in A+ human blood assessed as reduction in parasite growth measured after 72 hrs by HRP2 ELISA; assay type: functional, organism-based; method in brief: as §1
[3] = Cytotoxicity against African green monkey Vero cells; assay type: toxicity, cell-based; settings: African green monkey (Chlorocebus sabaeus)
[4] = Selectivity index, ratio of IC50 for cytotoxicity against African green monkey Vero cells to IC50 for antiplasmodial activity against CQ-susceptible Plasmodium falciparum 3D7 infected in A+ human blood assessed as reduction in parasite growth measured after 72 hrs by HRP2 ELISA; assay type: toxicity, cell-based; settings: read-out: Selectivity Index
Method in brief: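 Selectivity index calculated as the IC50 for cytotoxicity on Vero cells divided by the antiplasmodial IC50 against the 3D7 strain.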

[5] = Selectivity index, ratio of IC50 for cytotoxicity against African green monkey Vero cells to IC50 for antiplasmodial activity against CQ-resistance Plasmodium falciparum W2 infected in A+ human blood assessed as reduction in parasite growth measured after 72 hrs by HRP2 ELISA; assay type: toxicity, cell-based; settings: read-out: Selectivity Index
Method in brief: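 Selectivity index calculated as the IC50 for cytotoxicity on Vero cells divided by the antiplasmodial IC50 against the W2 strain.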

[6] = Resistance index, ratio of IC50 for antiplasmodial activity against CQ-resistance Plasmodium falciparum W2 infected in A+ human blood to IC50 for antiplasmodial activity against CQ-susceptible Plasmodium falciparum 3D7 infected in A+ human blood; assay type: functional
Method in brief: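 Resistance index calculated as IC50 against W2 divided by IC50 against 3D7, using the in vitro antiplasmodial IC50s measured for each strain.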

Row | Structure (SMILES) | IC50 (Plasmodium falciparum [1]) | IC50 (Plasmodium falciparum [2]) | IC50 [3] | selectivity ratio at 72 h [4] | selectivity ratio at 72 h [5] | Ratio IC50 [6]
1 | Cc1cc(NCCCCCCNc2ccnc3cc(Cl)ccc23)n2ncnc2n1 | 0.3 µM | 0.28 µM | 311 µM | 1040 | 1110 | 0.93
2 | Cc1cc(NCCCCCCNc2cc(C)nc3ncnn23)n2ncnc2n1 | 11.6 µM | 11.3 µM |  |  |  | 0.97
3 | Cc1cc(NCCNc2cc(C)nc3ncnn23)n2ncnc2n1 | 52.2 µM | 53.8 µM |  |  |  | 1.03
4 | Cc1cc(NCCCCNc2ccnc3cc(Cl)ccc23)n2ncnc2n1 | 0.27 µM | 0.42 µM | 250 µM | 927 | 596 | 1.56
5 | Cc1cc(NCCCNc2ccnc3cc(Cl)ccc23)n2ncnc2n1 | 0.62 µM | 0.49 µM | 181 µM | 291 | 369 | 0.79
6 | Cc1cc(NCCNc2ccnc3cc(Cl)ccc23)n2ncnc2n1 | 9 µM | 10.8 µM |  |  |  | 1.2
7 | Cc1cc(NCCCCCCCCNc2cc(C)nc3ncnn23)n2ncnc2n1 | 45.8 µM | 49.4 µM |  |  |  | 1.08
8 | Cc1cc(NCCCCNc2cc(C)nc3ncnn23)n2ncnc2n1 | 12.5 µM | 11.8 µM |  |  |  | 0.94
9 | Cc1cc(N2CCN(c3ccnc4cc(Cl)ccc34)CC2)n2ncnc2n1 | 12.6 µM | 12.9 µM |  |  |  | 1.02
10 | Cc1cc(NCCCCCCCCNc2ccnc3cc(Cl)ccc23)n2ncnc2n1 | 0.17 µM | 0.2 µM | 351 µM | 2060 | 1750 | 1.18
11 | Cc1cc(NCCCNc2cc(C)nc3ncnn23)n2ncnc2n1 | 47.3 µM | 49.1 µM |  |  |  | 1.03

Source: ChEMBL document CHEMBL5120935, “Synthesis, Anti-Plasmodial Activities, and Mechanistic Insights of 4-Aminoquinoline-Triazolopyrimidine Hybrids” (ACS Med Chem Lett, 2022)
